Laboratory results reported in ChEMBL document CHEMBL1155371, “Small molecule inhibitors of the neuropilin-1 vascular endothelial growth factor A (VEGF-A) interaction” (J Med Chem, 2010).
pIC50: −log10 of the molar value. The source made the active and inactive calls. The calls are words filed in the database; no cut-off is given here. Where a SMILES comes first, the peptide text is derived from it.

Assays:
Neuropilin-1 [1] = target: T1, Neuropilin-1 (Homo sapiens, UniProt O14786); assay: Displacement of [125I]VEGF-A from human NRP1 expressed in pig aortic endothelial cells at 100 uM; assay type: cell-based; conditions: Endothelial cell
T1 sequence (O14786 whole entry): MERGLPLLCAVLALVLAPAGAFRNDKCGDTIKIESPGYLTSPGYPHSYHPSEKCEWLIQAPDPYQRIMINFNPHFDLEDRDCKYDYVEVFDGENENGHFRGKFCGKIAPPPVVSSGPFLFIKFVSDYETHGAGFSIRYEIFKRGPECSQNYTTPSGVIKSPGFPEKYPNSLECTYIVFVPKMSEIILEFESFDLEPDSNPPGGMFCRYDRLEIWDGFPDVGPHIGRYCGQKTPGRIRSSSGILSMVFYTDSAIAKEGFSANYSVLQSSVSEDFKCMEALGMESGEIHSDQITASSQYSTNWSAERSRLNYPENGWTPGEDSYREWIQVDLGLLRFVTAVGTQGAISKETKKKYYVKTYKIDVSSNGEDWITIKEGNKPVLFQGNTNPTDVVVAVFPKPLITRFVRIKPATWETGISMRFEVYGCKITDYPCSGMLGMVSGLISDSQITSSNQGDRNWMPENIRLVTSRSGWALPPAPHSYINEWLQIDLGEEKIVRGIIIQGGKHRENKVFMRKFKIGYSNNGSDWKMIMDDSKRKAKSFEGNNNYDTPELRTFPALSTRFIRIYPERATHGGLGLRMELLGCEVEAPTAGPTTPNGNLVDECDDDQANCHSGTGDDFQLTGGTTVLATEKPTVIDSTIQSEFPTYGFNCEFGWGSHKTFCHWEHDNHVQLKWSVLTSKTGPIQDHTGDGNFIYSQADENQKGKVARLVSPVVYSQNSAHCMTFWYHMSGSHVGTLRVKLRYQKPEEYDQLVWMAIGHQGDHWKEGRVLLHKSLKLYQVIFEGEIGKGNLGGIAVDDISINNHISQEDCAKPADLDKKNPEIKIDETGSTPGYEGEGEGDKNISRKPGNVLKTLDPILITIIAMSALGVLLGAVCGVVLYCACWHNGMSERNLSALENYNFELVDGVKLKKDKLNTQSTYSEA
Outline: (§1)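 PAE cells stably expressing NRP1 (Ham's F12, 10% FBS, hygromycin B) grown to confluence. Compounds at 0.1−100 μM (single-point inhibition read at 100 μM) were added, then 0.1 nM 125I-VEGF-A165. Nonspecific binding was taken with 100-fold excess unlabeled VEGF. IC50 came from competition curves; three independent experiments, triplicate per concentration, mean ± SEM.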

Neuropilin-1 [2] = target: T1, Neuropilin-1; assay: Displacement of [125I]VEGF-A from human NRP1 expressed in pig aortic endothelial cells; assay type: cell-based, Endothelial cell; outline: as §1
Neuropilin-1 [3] = target: T1, Neuropilin-1; assay: Displacement of [125I]VEGF-A from human NRP1 expressed in human A549 cells; assay type: cell-based
HUVEC = assay: Inhibition of VEGF-A-induced chemotaxis in HUVEC assessed as reduction in cell migration; assay type: functional, cell-based; conditions: Homo sapiens
Outline: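 HUVECs in EBM/0.1% BSA were pretreated 30 min with compound or DMSO, and 1.5 × 10^5 cells were loaded into collagen I-coated 8 μm-pore transwell inserts. Cells migrated toward 25 ng/mL VEGF or medium control for 4 h at 37 °C. Migrated cells were stained and counted in four fields at ×100. Three experiments in duplicate, mean ± SEM.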

[4] = target: Vascular endothelial growth factor receptor 1 (Homo sapiens) (UniProt P17948); assay: Displacement of biotinylated-[…] from human VEGFR1 expressed in human DU145 cells; assay type: cell-based; conditions: DU-145
Sequence of Vascular endothelial growth factor receptor 1 (Homo sapiens) (P17948 whole entry): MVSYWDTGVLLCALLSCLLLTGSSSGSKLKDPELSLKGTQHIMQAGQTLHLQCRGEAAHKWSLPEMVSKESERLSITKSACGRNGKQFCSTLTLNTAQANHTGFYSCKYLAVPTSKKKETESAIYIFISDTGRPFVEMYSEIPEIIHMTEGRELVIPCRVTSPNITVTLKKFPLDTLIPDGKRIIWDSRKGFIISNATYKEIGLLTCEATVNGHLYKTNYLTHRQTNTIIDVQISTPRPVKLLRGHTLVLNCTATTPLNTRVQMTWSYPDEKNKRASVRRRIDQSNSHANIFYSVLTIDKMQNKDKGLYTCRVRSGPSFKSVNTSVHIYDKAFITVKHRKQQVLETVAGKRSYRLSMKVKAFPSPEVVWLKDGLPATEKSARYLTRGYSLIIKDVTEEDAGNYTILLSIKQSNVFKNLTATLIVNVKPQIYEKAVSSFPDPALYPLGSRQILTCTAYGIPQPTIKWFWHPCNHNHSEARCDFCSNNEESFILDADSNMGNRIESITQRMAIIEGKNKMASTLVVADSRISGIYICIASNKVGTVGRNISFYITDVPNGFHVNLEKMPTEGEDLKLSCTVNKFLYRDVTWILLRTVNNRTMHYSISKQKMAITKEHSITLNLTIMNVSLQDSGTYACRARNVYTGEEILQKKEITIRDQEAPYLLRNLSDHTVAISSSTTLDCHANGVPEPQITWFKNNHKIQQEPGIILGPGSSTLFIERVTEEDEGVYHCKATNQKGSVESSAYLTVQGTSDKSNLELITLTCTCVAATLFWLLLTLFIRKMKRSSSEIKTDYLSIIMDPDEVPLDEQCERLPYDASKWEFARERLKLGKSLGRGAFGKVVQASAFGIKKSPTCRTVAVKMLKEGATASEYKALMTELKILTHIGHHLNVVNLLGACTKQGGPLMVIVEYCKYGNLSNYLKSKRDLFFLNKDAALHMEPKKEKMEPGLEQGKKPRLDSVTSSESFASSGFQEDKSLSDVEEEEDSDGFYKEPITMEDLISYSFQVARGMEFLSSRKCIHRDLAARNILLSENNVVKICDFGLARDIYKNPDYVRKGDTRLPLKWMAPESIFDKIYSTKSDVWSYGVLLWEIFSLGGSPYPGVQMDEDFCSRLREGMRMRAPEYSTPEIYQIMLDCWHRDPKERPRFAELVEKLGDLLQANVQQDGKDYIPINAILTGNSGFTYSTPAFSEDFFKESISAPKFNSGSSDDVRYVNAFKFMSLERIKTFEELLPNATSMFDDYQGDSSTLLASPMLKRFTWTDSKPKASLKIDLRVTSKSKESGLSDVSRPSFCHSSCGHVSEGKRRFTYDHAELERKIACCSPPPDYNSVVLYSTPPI

Neuropilin-1 [5] = target: T1, Neuropilin-1; assay: Displacement of […] from human NRP1 expressed in human DU145 cells; assay type: cell-based, DU-145
[6] = target: Vascular endothelial growth factor receptor 1 (Homo sapiens) (UniProt P17948); assay: Displacement of biotinylated-[…] from human VEGFR1 expressed in human A549 cells; assay type: cell-based
Neuropilin-1 [7] = target: T1, Neuropilin-1; assay: Displacement of biotinylated-[…] from human NRP1 expressed in HUVEC; assay type: cell-based
[8] = target: Vascular endothelial growth factor receptor 2 (Homo sapiens) (UniProt P35968); assay: Displacement of biotinylated-[…] from human VEGFR2 expressed in human DU145 cells; assay type: cell-based; conditions: DU-145
Sequence of Vascular endothelial growth factor receptor 2 (Homo sapiens) (P35968 whole entry, the tested form may be a part): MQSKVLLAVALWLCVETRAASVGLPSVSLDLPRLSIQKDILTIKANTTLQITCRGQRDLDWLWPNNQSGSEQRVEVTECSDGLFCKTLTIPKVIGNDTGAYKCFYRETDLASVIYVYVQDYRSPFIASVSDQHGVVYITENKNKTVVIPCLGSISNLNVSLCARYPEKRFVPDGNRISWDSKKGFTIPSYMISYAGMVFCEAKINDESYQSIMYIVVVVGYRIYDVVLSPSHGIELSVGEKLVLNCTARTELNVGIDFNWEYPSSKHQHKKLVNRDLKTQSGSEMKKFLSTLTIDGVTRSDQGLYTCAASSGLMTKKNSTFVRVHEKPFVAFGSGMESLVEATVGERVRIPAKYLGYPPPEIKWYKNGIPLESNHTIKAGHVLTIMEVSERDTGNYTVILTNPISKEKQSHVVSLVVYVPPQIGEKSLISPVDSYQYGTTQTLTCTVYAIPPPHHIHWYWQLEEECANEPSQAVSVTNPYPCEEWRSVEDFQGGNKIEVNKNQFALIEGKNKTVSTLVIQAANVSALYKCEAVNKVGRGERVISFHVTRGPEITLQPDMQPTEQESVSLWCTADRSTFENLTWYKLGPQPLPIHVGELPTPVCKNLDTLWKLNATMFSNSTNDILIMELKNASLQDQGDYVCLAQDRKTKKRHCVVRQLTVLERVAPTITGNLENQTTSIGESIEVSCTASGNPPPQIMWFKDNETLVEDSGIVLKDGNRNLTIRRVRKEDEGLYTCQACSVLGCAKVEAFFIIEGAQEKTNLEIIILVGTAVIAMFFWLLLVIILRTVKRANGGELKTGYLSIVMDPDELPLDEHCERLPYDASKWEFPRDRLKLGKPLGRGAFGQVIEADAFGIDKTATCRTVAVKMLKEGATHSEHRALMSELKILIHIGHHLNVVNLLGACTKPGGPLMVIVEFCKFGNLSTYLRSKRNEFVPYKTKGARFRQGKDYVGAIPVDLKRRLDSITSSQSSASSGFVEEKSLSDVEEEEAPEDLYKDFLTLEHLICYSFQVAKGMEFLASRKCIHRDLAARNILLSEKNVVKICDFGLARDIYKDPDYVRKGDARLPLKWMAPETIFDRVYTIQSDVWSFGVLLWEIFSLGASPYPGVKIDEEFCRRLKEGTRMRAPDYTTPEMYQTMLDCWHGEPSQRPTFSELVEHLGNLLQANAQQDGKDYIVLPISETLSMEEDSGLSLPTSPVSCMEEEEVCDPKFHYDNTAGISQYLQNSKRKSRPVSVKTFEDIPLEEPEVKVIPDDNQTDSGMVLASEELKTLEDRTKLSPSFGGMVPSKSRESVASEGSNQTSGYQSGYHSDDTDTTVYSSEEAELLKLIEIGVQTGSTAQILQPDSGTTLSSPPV

[9] = target: Vascular endothelial growth factor receptor 2 (Homo sapiens) (UniProt P35968); assay: Displacement of biotinylated-[…] from human VEGFR2 expressed in human A549 cells; assay type: cell-based
Neuropilin-1 [10] = target: T1, Neuropilin-1; assay: Displacement of […] from NRP1 b1 domain by cell-free assay
[11] = target: Vascular endothelial growth factor receptor 2 (Homo sapiens) (UniProt P35968); assay: Inhibition of VEGF-A-induced VEGFR2 phosphorylation in HUVEC at 100 uM by ELISA; assay type: cell-based
Outline: (§2)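 Confluent HUVECs were pretreated 30 min with compound or DMSO vehicle, then stimulated with or without 25 ng/mL VEGF-A165 for 5 min at 37 °C. Tyr1175-phosphorylated and total VEGFR2 in lysates were measured by sandwich ELISA kits. Three independent experiments in duplicate, mean ± SEM.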

[12] = target: Vascular endothelial growth factor receptor 2 (Homo sapiens) (UniProt P35968); assay: Inhibition of VEGF-A-induced VEGFR2 phosphorylation in HUVEC by ELISA; assay type: cell-based; outline: as §2
A549 = assay: Cytotoxicity against human A549 cells after 48 hrs by XTT method; assay type: functional, cell-based
Outline: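 A549 lung carcinoma cells seeded at 4 × 10^3 per well in serum-free medium, with compound added. After 44 h incubation, XTT labeling reagent was added and cells were incubated a further 4 h, giving 48 h total. Formazan read at 490 nm against a 595 nm reference. Three independent experiments, each in triplicate, reported as mean ± SEM.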

Compound	Activity (Neuropilin-1 [1])	other results
COC(=O)[C@H](CCCNC(=N)N)NC(=O)c1sccc1NS(=O)(=O)c1ccc([N+](=O)[O-])cc1	21%	–
N=C(N)NCCC[C@H](NC(=O)c1sccc1NS(=O)(=O)c1ccc([N+](=O)[O-])cc1)C(=O)O (stereo in doubt; 38) [listing 1 of 2 here]	75%	–
N=C(NCCC[C@H](NC(=O)c1sccc1NS(=O)(=O)c1ccc([N+](=O)[O-])cc1)C(=O)O)N[N+](=O)[O-]	3%	–
N=C(N)NCCC[C@H](NC(=O)[C@@H]1CCCN1C(=O)[C@@H]1CCCN1C(=O)[C@@H](N)CCCCN)C(=O)O (H-KPPR-OH)	96%	pIC50 (Neuropilin-1 [2]): 4.85
N=C(N)NCCC[C@H](NC(=O)c1sccc1NS(=O)(=O)c1ccc2nsnc2c1)C(=O)NO	59%	–
C[C@@H](NC(=O)[C@@H]1CCCN1C(=O)[C@@H](N)CCCCN)C(=O)N[C@@H](CCCNC(=N)N)C(=O)O	36%	–
N=C(N)NCCC[C@H](NC(=O)c1sccc1S(=O)(=O)Nc1ccc(N)cc1)C(=O)O	0%	–
C[C@H](NC(=O)[C@@H]1CCCN1C(=O)[C@@H](N)CCCCN)C(=O)N[C@H](CCCNC(=N)N)C(=O)O	22%	–
N=C(N)NCCC[C@H](NC(=O)c1ccccc1S(=O)(=O)C1CCNCC1)C(=O)O	10%	–
N=C(N)NCCC[C@H](NC(=O)C1CCN(Cc2nc(O)nc(NCCCCN)n2)CC1)C(=O)O	32%	–
N=C(N)NCCC[C@H](NC(=O)[C@H](Cc1ccccc1)NC(=O)[C@@H]1CCCN1C(=O)[C@@H](N)CCCCN)C(=O)O (H-KPFR-OH)	63%	–
CN(c1ccsc1C(=O)N[C@@H](CCCNC(=N)N)C(=O)O)S(=O)(=O)c1ccc([N+](=O)[O-])cc1	42%	–
Cc1nn(C)c(Cl)c1CNc1cccc(S(=O)(=O)Nc2ccsc2C(=O)N[C@@H](CCCNC(=N)N)C(=O)O)c1	88%	pIC50 (Neuropilin-1 [2]): 5.22
CC(=O)Nc1ccc(S(=O)(=O)Nc2ccsc2C(=O)N[C@@H](CCCNC(=N)N)C(=O)O)cc1	84%	pIC50 (Neuropilin-1 [2]): 4.74
N=C(N)NCCC[C@H](NC(=O)c1sccc1NS(=O)(=O)c1ccc([N+](=O)[O-])cc1)C(=O)O (stereo in doubt; 46) [listing 1 of 2 here]	–	pIC50 (Neuropilin-1 [2]; endothelial cell): 4.28
N=C(N)NCCC[C@H](NC(=O)c1sccc1NS(=O)(=O)c1cccc2nonc12)C(=O)O	87%	pIC50 (Neuropilin-1 [2]): 4.77
CN(c1ccsc1C(=O)N[C@@H](CCCNC(=N)N)C(=O)O)S(=O)(=O)c1ccc(N)cc1	25%	–
N=C(N)NCCC[C@H](NC(=O)c1sccc1NS(=O)(=O)c1cccc2nsnc12)C(=O)O	99%	pIC50 (Neuropilin-1 [3]): 5.15; inhibition (HUVEC): Active; Activity [4]: inactive; pIC50 (Neuropilin-1 [5]): 5.52; pIC50 (Neuropilin-1 [2]): 5.10; Activity [6]: inactive; pIC50 (Neuropilin-1 [7]): 4.64; Activity [8]: inactive; Activity [9]: inactive; pIC50 (Neuropilin-1 [10]): 5.52; inhibition [11]: 34%; inhibition [12]: Dose-dependent effect; Activity (A549): Active
N=C(N)NCCC[C@H](NC(=O)c1sccc1NS(=O)(=O)c1ccc([N+](=O)[O-])cc1)C(=O)O (stereo in doubt; 38) [listing 2 of 2 here]	–	pIC50 (Neuropilin-1 [2]): 4.28
N=C(N)NCCC[C@H](NC(=O)c1sccc1NS(=O)(=O)c1ccccc1N)C(=O)O	95%	pIC50 (Neuropilin-1 [2]): 4.77
N=C(N)NCCC[C@H](NC(=O)C1CCN(Cc2cccc(NC(=O)CCCCCN)c2)CC1)C(=O)O	35%	–
N=C(N)NCCC[C@H](NC(=O)c1cccc(-c2cccc(NC(=O)C3CCC(CN)CC3)c2)c1)C(=O)O (some centres undefined)	49%	–
N=C(N)NCCC[C@H](NC(=O)c1sccc1NS(=O)(=O)c1ccccc1[N+](=O)[O-])C(=O)O	100%	pIC50 (Neuropilin-1 [2]): 5.05

Compound	Activity (Neuropilin-1 [1])	other results
N=C(N)NCCC[C@@H](NC(=O)c1sccc1NS(=O)(=O)c1ccc(N)cc1)C(=O)O	36%	–
C[C@H](NC(=O)[C@@H]1CCCN1C(=O)[C@H](N)CCCCN)C(=O)N[C@@H](CCCNC(=N)N)C(=O)O	51%	–
N=C(N)NCCC[C@H](NC(=O)c1ccccc1NS(=O)(=O)c1ccc(N)cc1)C(=O)O	70%	–
N=C(N)NC(=O)CC[C@H](NC(=O)c1sccc1NS(=O)(=O)c1ccc([N+](=O)[O-])cc1)C(=O)O	58%	–
N=C(N)NCCC[C@H](NC(=O)c1sccc1NS(=O)(=O)c1cccc(N)c1)C(=O)O	84%	pIC50 (Neuropilin-1 [2]): 4.85
NCCCC[C@H](NC(=O)c1sccc1NS(=O)(=O)c1ccc([N+](=O)[O-])cc1)C(=O)O	20%	–
N=C(N)NCCC[C@@H](CO)NC(=O)c1sccc1NS(=O)(=O)c1ccc2nsnc2c1	21%	–
N=C(N)NCCC[C@H](NC(=O)c1sccc1NS(=O)(=O)c1ccc(N)cc1)C(=O)O	78%	pIC50 (Neuropilin-1 [2]): 4.89
Cc1nc(S(=O)(=O)Nc2ccsc2C(=O)N[C@@H](CCCNC(=N)N)C(=O)O)cn1C	88%	pIC50 (Neuropilin-1 [2]): 4.92
C[C@H](NC(=O)[C@@H]1CCCN1C(=O)[C@@H](N)CCCCN)C(=O)N[C@@H](CCCCN)C(=O)O (H-KPAK-OH)	22%	–
C[C@H](NC(=O)[C@@H]1CCCN1C(=O)[C@@H](N)CCCCN)C(=O)N[C@@H](CCC(N)=O)C(=O)O (H-KPAQ-OH)	19%	–
Cc1oc(-c2ccc(NC(=O)CCCCN)cc2)cc1C(=O)N[C@@H](CCCNC(=N)N)C(=O)O	31%	–
N=C(N)NCCC[C@H](NC(=O)c1sccc1NS(=O)(=O)c1ccc(F)cc1F)C(=O)O	79%	pIC50 (Neuropilin-1 [2]): 4.48
C/N=C(/NC)NCCC[C@H](NC(=O)c1sccc1NS(=O)(=O)c1ccc([N+](=O)[O-])cc1)C(=O)O	12%	–
N=C(N)Nc1ccc(C[C@H](NC(=O)c2sccc2NS(=O)(=O)c2ccc(N)cc2)C(=O)O)cc1	13%	–
N=C(N)NCCC[C@H](NC(=O)c1cccs1)C(=O)O	28%	–
N=C(N)NCCCC[C@@H](CC(=O)O)NC(=O)c1sccc1NS(=O)(=O)c1ccc2nsnc2c1	11%	–
O=c1[nH]cc(F)c(=O)[nH]1 [FLUOROURACIL]	–	pIC50 (A549; A549, 48 h): 4.11
C[C@H](NC(=O)[C@@H]1CCCN1C(=O)[C@@H](N)CCCCN)C(=O)N[C@@H](CCCNC(=N)N)C(=O)O	83%	pIC50 (Neuropilin-1 [2]): 4.52
N=C(N)NCCC[C@H](NC(=O)c1cccc(-c2cccc(NC(=O)CCCCCN)c2)c1)C(=O)O	40%	–
N=C(N)NCCCC[C@H](NC(=O)c1sccc1NS(=O)(=O)c1ccc(N)cc1)C(=O)O	20%	–
N=C(N)NCCC[C@H](NC(=O)c1sccc1NS(=O)(=O)c1ccc([N+](=O)[O-])cc1)C(=O)O (stereo in doubt; 46) [listing 2 of 2 here]	75%	–
